Source: ChEMBL document CHEMBL1122752, “Nucleosides. 129. Synthesis of antiviral nucleosides: 5-alkenyl-1-(2-deoxy-2-fluoro-beta-D-arabinofuranosyl)uracils” (J Med Chem, 1984)

Columns and labels:
[1] = Cytotoxicity expressed as ID50 which is the concentration required for 50% growth inhibition of normal human lymphocytes.; details: read-out: ID50 (the source's name)
Outline: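 Normal human lymphoblasts stimulated with PHA; drug concentration causing 50% inhibition of replication (ID50) determined; values are means of three separate experiments run in parallel.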

Vero [2] = assay: In vitro antiviral activity was determined by plaque-reduction assay in HSV-1(strain 2931) infected Vero cell monolayers; assay type: functional; details: Chlorocebus sabaeus, read-out: ED50 (the source's name)
Outline: (§1)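 Vero cell monolayers infected with about 20–30 pfu per well (HSV-1 strain 2931 or HSV-2 strain G), 2 h incubation, then overlaid with maintenance medium containing various drug concentrations. Plaques counted after 2 days of development. ED50 (50% plaque reduction) calculated by linear regression. Values are the mean of three separate experiments run in parallel.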

Vero [3] = assay: In vitro antiviral activity was determined by plaque-reduction assay in HSV-2 (strain G) infected Vero cell monolayers; assay type: functional; details: Chlorocebus sabaeus, read-out: ED50 (the source's name); outline: as §1

Structure (SMILES) | GI50 [1] | EC50 (Vero [2]) | EC50 (Vero [3])
O=c1[nH]c(=O)n([C@@H]2O[C@H](CO)[C@@H](O)[C@@H]2F)cc1/C=C/I | > 100000 nM | 1100 nM | 17300 nM
Nc1nc(=O)n([C@@H]2O[C@H](CO)[C@@H](O)[C@H]2F)cc1I | 8600 nM | 24 nM | 14 nM
CCc1cn([C@H]2O[C@@H](CO)[C@H](O)[C@@H]2F)c(=O)[nH]c1=O | > 100000 nM | 240 nM | 650 nM
O=c1[nH]c(=O)n([C@H]2O[C@@H](CO)[C@H](O)[C@@H]2F)cc1/C=C/Br | > 100000 nM | 400 nM | 13900 nM
O=c1[nH]c(=O)n([C@@H]2O[C@H](CO)[C@@H](O)[C@@H]2F)cc1/C=C/Cl | > 100000 nM | 540 nM | 6900 nM
C=Cc1cn([C@@H]2O[C@H](CO)[C@@H](O)[C@H]2F)c(=O)[nH]c1=O | > 100000 nM | 160 nM | 690 nM
O=c1[nH]c(=O)n([C@H]2C[C@H](O)[C@@H](CO)O2)cc1/C=C/Br [BRIVUDINE] | – | 70 nM | 13000 nM
